Publication PMC13077713 (Journal of medicinal chemistry, 2025)
Several values for one entry are separate records, joined by “and”; a condition that tells them apart may be missing. Equal entries are not always repeated. Where two headings read alike, the source gives them in different places.

Columns and labels:
[1] = Cytotoxicity, CellTiter 96 cell proliferation assay, PBM cells; format: cell-based, human; conditions: human, peripheral blood mononuclear (PBM) cells
[2] = Cytotoxicity, CellTiter 96 cell proliferation assay, Vero cells; format: cell-based, African green monkey; conditions: African green monkey, Vero kidney cells
[3] = system: HBV DNA production in HepAD38 cells; assay: Anti-HBV activity; format: cell-based, Hepatitis B virus (HBV)
[4] = Cytotoxicity, CellTiter 96 cell proliferation assay, CEM cells; format: cell-based, human; conditions: human, CEM T lymphoblast cells
[5] = Cytotoxicity, CellTiter 96 cell proliferation assay, HepG2 cells; format: cell-based, human; conditions: human, HepG2 hepatocellular carcinoma cells
[6] = system: human peripheral blood mononuclear (PBM) cells; assay: Cytotoxicity, CellTiter 96 cell proliferation assay, PBM cells; format: cell-based; conditions: read-out: Cytotoxicity, CC50 PBM; PBM cells
[7] = system: African green monkey kidney (Vero) cells; assay: Cytotoxicity, CellTiter 96 cell proliferation assay, Vero cells; format: cell-based; conditions: read-out: Cytotoxicity, CC50 Vero; Vero cells
[8] = target: preassembled HBV capsids (Cp149 protein) (Hepatitis B virus genotype D subtype ayw, UniProt P03146); conditions: 20 μM CAM; for Radius (DLS, table) / PD (polydispersity): 7.5 μM Cp149, 30 min; for Radius (DLS, table): 1% DMSO control 24.6 ± 3.4; for PD (polydispersity): 1% DMSO control 32.3 ± 18.6; for average particle radius (DLS, text): 1% DMSO control 24.6 nm
Chain of preassembled HBV capsids (Cp149 protein) (P03146 1-149): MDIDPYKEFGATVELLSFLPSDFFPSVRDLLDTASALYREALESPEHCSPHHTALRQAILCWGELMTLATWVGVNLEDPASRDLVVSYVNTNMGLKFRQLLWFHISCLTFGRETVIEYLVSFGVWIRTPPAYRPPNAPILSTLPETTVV

[9] = system: human T lymphoblast (CEM) cells; assay: Cytotoxicity, CellTiter 96 cell proliferation assay, CEM cells; format: cell-based; conditions: read-out: Cytotoxicity, CC50 CEM; CEM cells
[10] = target: T1, Cp149 dimers (Hepatitis B virus genotype D subtype ayw, UniProt P03146)
T1 sequence (P03146 1-149): as above

[11] = target: T1, Cp149 dimers; assay: Static SAXS of Cp149 capsid assembly in the presence of CAM; format: biochemical, Hepatitis B virus (HBV); conditions: ρ = 3, undiluted sample, 30 μM dimers; 1.54 cm^−1 without CAM
[12] = system: HBc in HepAD38 cells; assay: Confocal microscopy, nucleo-cytoplasmic distribution of HBc in HepAD38 cells; format: cell-based, Hepatitis B virus (HBV); conditions: increasing concentration, 72 h
[13] = system: human hepatocellular carcinoma (HepG2) cells; assay: Cytotoxicity, CellTiter 96 cell proliferation assay, HepG2 cells; format: cell-based; conditions: read-out: Cytotoxicity, CC50 HepG2; HepG2 cells
[14] = target: T1, Cp149 dimers; assay: Cryo-electron microscopy classification of Cp149 capsids assembled with CAM; format: biochemical, Hepatitis B virus (HBV)
Summary of the method: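 Cp149 was expressed in E. coli BL21 and purified as capsids. These were dissociated with 3 M urea and taken to subunits by SEC. Assembly was triggered manually by mixing 30 μM (1 mg/ml) dimers in 1 mM DTT, 20 mM Tris-HCl pH 7.5 with 200 mM ammonium acetate, with or without 90 μM CAM (ρ = 3). Samples were concentrated 11-fold, imaged by cryo-EM, and particles 2D-classified.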

[15] = system: HBV-infected HepG2-NTCP cells; format: cell-based
[16] = system: HBV-infected HepG2-NTCP cells; format: cell-based; conditions: post-infection treatment
[17] = target: T1, Cp149 dimers; assay: Mass photometry of Cp149 capsid assembly in the presence of CAM; format: biochemical, Hepatitis B virus (HBV); conditions: ρ = 3, assembled at 30 μM subunits, diluted to 0.18 μM; 57% without CAM
[18] = Hepatitis B virus, HePAD38, read-out: Anti-HBV activity EC50
[19] = Hepatitis B virus, HePAD38, read-out: Anti-HBV activity EC90
[20] = read-out: Anti-HBV activity EC50, HBV DNA production, HepAD38 cells
[21] = read-out: Anti-HBV activity EC90, HBV DNA production, HepAD38 cells

Cc1c(C(=O)C(=O)NCc2c[nH]nn2)c(C)n(C)c1C(=O)Nc1ccc(F)c(F)c1 [Compound 7, 4-(2-(((1H-1,2,3-triazol-4-yl)methyl)amino)-2-oxoacetyl)-N-(3,4-difluorophenyl)-1,3,5-trimethyl-1H-pyrrole-2-carboxamide]
CC50 [1]: 74 ± 14 µM
CC50 [2]: > 100 µM
EC50 [3, 18]: 0.047 ± 0.042 µM
EC90 [3, 19]: 0.58 ± 0.03 µM
SI: Selectivity index ([3]; toxicity in HepG2 / activity in HepAD38): >2128
CC50 [4]: 67.8 ± 19.6 µM
CC50 [5]: > 100 µM

CCCCCCCCCCCCn1cc(CNC(=O)C(=O)c2c(C)c(C(=O)Nc3ccc(F)c(F)c3)n(C)c2C)nn1 [Compound 10, N-(3,4-difluorophenyl)-4-(2-(((1-dodecyl-1H-1,2,3-triazol-4-yl)methyl)amino)-2-oxoacetyl)-1,3,5-trimethyl-1H-pyrrole-2-carboxamide]
CC50 [1]: 1.6 ± 0.6 µM
CC50 [2]: 10.4 ± 9 µM
EC50 [3, 18]: 0.307 ± 0.153 µM
EC90 [3, 19]: 0.97 ± 0.13 µM
CC50 [4]: 9.9 ± 4.6 µM
CC50 [5]: 30.5 ± 25.6 µM

Cc1c(C(=O)C(=O)NCc2cn(CCCCCCCCCCCCCCn3cc(CNC(=O)C(=O)c4c(C)c(C(=O)Nc5ccc(F)c(F)c5)n(C)c4C)nn3)nn2)c(C)n(C)c1C(=O)Nc1ccc(F)c(F)c1 [Compound 6e, 4,4’-(2,2’-(((Tetradecane-1,14-diylbis(1H-1,2,3-triazole-1,4-diyl))bis(methylene))bis(azanediyl))bis(2-oxoacetyl))bis(N-(3,4-difluorophenyl)-1,3,5-trimethyl-1H-pyrrole-2-carboxamide)]
CC50 [6]: > 100 µM
CC50 [7]: > 100 µM
Radius (DLS, table) [8]: 214 ± 61.3 nM
PD (polydispersity) [8]: Multimodal distribution
average particle radius (DLS, text) [8]: 214 nm
times more potent than reference compound GLP-26 ([3]; HepAD38 EC50 vs GLP-26): 80 times
EC50 [3, 20]: 0.0001 µM
EC90 [3, 21]: 0.009 ± 0.0002 µM
CC50 [9]: > 100 µM
Associated timescale of Rgw [10]: 131 ± 21 ms
Associated timescale of 〈N〉w [10]: 633 ± 77 ms
Rgw (mean radius of gyration, plateau) [10]: 142 ± 0.3 Å
Subunit binding energies −Δg [10]: 9.5 kT
〈N〉w∞ (mean aggregation number at equilibrium) [10]: 126 and 126 ± 3
SAXS intensity at zero angle I(0) [11]: 1.32 cm⁻¹
levels of HBc inside the nucleus [12]: clear decrease in the levels of HBc inside the nucleus
CC50 [13]: > 100 µM
capsids that displayed defects (single-particle analysis) ([14]; 90 μM, 30 μM subunits): approximately 45%
HBeAg EC50 compared to GLP-26 or GLS-4 [15]: nearly eight-fold lower
fold more potent than GLP-26 at inhibiting HBV virion production [16]: 10 fold
fold more potent than GLP-26 at inhibiting HBeAg biogenesis [16]: 10 fold

C#CCNC(=O)C(=O)c1c(C)c(C(=O)Nc2ccc(F)c(F)c2)n(C)c1C [GLP-26]
CC50 [6]: > 100 µM
CC50 [7]: 30.5 ± 6.7 µM
capsid-sized events [17]: 27%
Radius (DLS, table) [8]: 53.0 ± 13.6 nM
PD (polydispersity) [8]: 26.8 ± 9.8%
average particle radius (DLS, text) [8]: 53.0 nm
EC50 [3, 20]: 0.008 ± 0.001 µM
EC90 [3, 21]: 0.07 ± 0.02 µM
CC50 [9]: > 100 µM
Subunit binding energies −Δg [10]: 10.4 kT
Rgw (mean radius of gyration, plateau) ([10]; ρ = 3, 30 μM subunits, 200 mM ammonium acetate, 37°C, ρ = 0: 176 ± 6 Å): 180 Å and 180 ± 1Å
〈N〉w∞ (mean aggregation number at equilibrium) ([10]; ρ = 3, 30 μM subunits, 200 mM ammonium acetate, ρ = 0: 156 ± 6): 190 and 190 ± 11
Associated timescale of Rgw ([10]; ρ = 3, 30 μM subunits, 200 mM ammonium acetate, ρ = 0: 237 ± 62 ms): 116 ± 63 ms
Associated timescale of 〈N〉w ([10]; ρ = 3, 30 μM subunits, 200 mM ammonium acetate, ρ = 0: 699 ± 138 ms): 487 ± 178 ms
SAXS intensity at zero angle I(0) [11]: 1.86 cm⁻¹
CC50 [13]: > 100 µM
larger objects with an ellipsoidal appearance (2D classification) ([14]; ρ = 3 (90 μM), 30 μM Cp149): 17.5%
objects that appeared to be T = 3 capsids (2D classification) ([14]; ρ = 3 (90 μM), 30 μM Cp149): 1.8%
objects very similar to T = 4 capsids (2D classification) ([14]; ρ = 3 (90 μM), 30 μM Cp149): 81.3%

Cc1c(C(=O)C(=O)NCc2cn(CCCCCCCCn3cc(CNC(=O)C(=O)c4c(C)c(C(=O)Nc5ccc(F)c(F)c5)n(C)c4C)nn3)nn2)c(C)n(C)c1C(=O)Nc1ccc(F)c(F)c1 [Compound 6b, 4,4’-(2,2’-(((Octane-1,8-diylbis(1H-1,2,3-triazole-1,4-diyl))bis(methylene))bis(azanediyl))bis(2-oxoacetyl))bis(N-(3,4-difluorophenyl)-1,3,5-trimethyl-1H-pyrrole-2-carboxamide)]
CC50 [6]: > 100 µM
CC50 [7]: > 100 µM
EC50 [3, 20]: 0.438 ± 0.211 µM
EC90 [3, 21]: 5.52 µM
CC50 [9]: > 100 µM
CC50 [13]: > 100 µM
